Reference: ChEMBL document CHEMBL1142894, “Preparation of 5-aryl-3-alkylthio-l,2,4-triazoles and corresponding sulfones with antiinflammatory-analgesic activity” (Bioorg Med Chem, 2007)
Active and inactive are the calls of the source. The calls are words filed in the database; no cut-off is given here.

Key:
Mus musculus [1] = test: Analgesic activity against p-benzoquinone-induced abdominal constriction in Swiss albino mouse assessed as number of writhings at 200 mg/kg, po; format: functional, Abdomen
Method in brief: (§1)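 Test samples given orally in 0.5% CMC; vehicle to controls. 60 min later, 2.5% (v/v) p-benzoquinone in distilled water, 0.1 ml/10 g, given i.p. Mice housed singly; writhes counted for 15 min starting 5 min after injection. Activity is % change from vehicle controls. n = 6; mean ± SEM.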

Mus musculus [2] = test: Inhibition of carrageenan-induced paw edema in Swiss albino mouse at 50 mg/kg, po after 90 mins relative to control; format: functional; details: 1.5 h
Method in brief: (§2)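 Mice, n = 6 per group. Test agent given orally as a suspension in 0.5% sodium CMC in distilled water; controls received vehicle only. Afterwards, 0.5 mg/25 ll carrageenan in saline (154 mM NaCl) injected subplantar into the right hind paw, saline into the left. Right-minus-left footpad thickness measured by dial gauge caliper every 90 min for 6 h. Inhibition is relative to vehicle-control group means.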

Mus musculus [3] = test: Analgesic activity against p-benzoquinone-induced abdominal constriction in Swiss albino mouse assessed as number of writhings at 25 mg/kg, po; format: functional, Abdomen; method in brief: as §1
Mus musculus [4] = test: Inhibition of carrageenan-induced paw edema in Swiss albino mouse at 200 mg/kg, po after 90 mins relative to control; format: functional; details: 1.5 h
Method in brief: (§3)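 Oral dosing in 0.5% CMC; vehicle to controls. Then carrageenan (0.5 mg/25 ll, freshly suspended in 154 mM saline) injected into the right hind paw subplantar tissue; saline into the left paw. Right-left footpad thickness difference measured by dial gauge calliper every 90 min over 6 h. Inhibition % is relative to vehicle control. n = 6; mean ± SEM.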

Mus musculus [5] = test: Antiinflammatory activity against carrageenan-induced paw edema in Swiss albino mouse assessed as swelling thickness at 200 mg/kg, po after 360 mins; format: functional; method in brief: as §3
Mus musculus [6] = test: Inhibition of carrageenan-induced paw edema in Swiss albino mouse at 25 mg/kg, po after 270 mins relative to control; format: functional; details: 4.5 h; method in brief: as §3
Mus musculus [7] = test: Gastric-ulcerogenic effect in Swiss albino mouse assessed as lesions at 25 mg/kg, po; format: functional, organism-based; set-up: dose 25 mg/kg
Method in brief: (§4)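 Mice killed under deep ether anesthesia 3 h after the writhing test; the oral dose in 0.5% CMC was the one used in that test. Stomachs removed, opened along the great curvature and examined under a dissecting microscope for lesions or bleeding. Reported as ratio of ulceration; n = 6.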

Mus musculus [8] = test: Inhibition of carrageenan-induced paw edema in Swiss albino mouse at 100 mg/kg, po after 360 mins relative to control; format: functional; details: 6 h; method in brief: as §3
Mus musculus [9] = test: Acute toxicity in Swiss albino mouse assessed as lethal effect at 200 mg/kg/day, po after 72 hrs; format: organism-based; set-up: route oral; details: in vivo
Method in brief: (§5)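 Oral single dose suspended in 0.5% carboxymethylcellulose, given after a 24 h fast; food and water returned 1 h after dosing. Vehicle-only controls. Mice observed at 1 h, then once daily for 72 h, for toxic signs and mortality.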

Mus musculus [10] = test: Antiinflammatory activity against carrageenan-induced paw edema in Swiss albino mouse assessed as swelling thickness at 50 mg/kg, po after 90 mins; format: functional; method in brief: as §3
Mus musculus [11] = test: Inhibition of p-benzoquinone-induced writhing in Swiss albino mouse at 200 mg/kg, po relative to control; format: functional
Method in brief: (§6)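 Mice, n = 6 per group, dosed orally with a suspension in 0.5% sodium CMC. 60 min later, 0.1 ml/10 g of 2.5% […] p-benzoquinone in distilled water given ip. Abdominal writhes counted per animal for 15 min, starting 5 min after injection. Expressed as % change in mean writhing count versus vehicle controls.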

Mus musculus [12] = test: Inhibition of carrageenan-induced paw edema in Swiss albino mouse at 200 mg/kg, po after 360 mins relative to control; format: functional; details: 6 h; method in brief: as §3
Mus musculus [13] = test: Inhibition of carrageenan-induced paw edema in Swiss albino mouse at 50 mg/kg, po after 180 mins relative to control; format: functional; details: 3 h; method in brief: as §3
Mus musculus [14] = test: Antiinflammatory activity against carrageenan-induced paw edema in Swiss albino mouse assessed as swelling thickness at 25 mg/kg, po after 90 mins; format: functional; method in brief: as §3
Mus musculus [15] = test: Acute toxicity in Swiss albino mouse assessed as lethal effect at 100 mg/kg/day, po after 72 hrs; format: organism-based; set-up: route oral; details: in vivo; method in brief: as §5
Mus musculus [16] = test: Inhibition of carrageenan-induced paw edema in Swiss albino mouse at 25 mg/kg, po after 360 mins relative to control; format: functional; details: 6 h; method in brief: as §3
Mus musculus [17] = test: Antiinflammatory activity against carrageenan-induced paw edema in Swiss albino mouse assessed as swelling thickness at 200 mg/kg, po after 270 mins; format: functional; method in brief: as §3
Mus musculus [18] = test: Antiinflammatory activity against carrageenan-induced paw edema in Swiss albino mouse assessed as swelling thickness at 100 mg/kg, po after 270 mins; format: functional; method in brief: as §3
Mus musculus [19] = test: Inhibition of carrageenan-induced paw edema in Swiss albino mouse at 100 mg/kg, po after 180 mins relative to control; format: functional; details: 3 h; method in brief: as §3
Mus musculus [20] = test: Antiinflammatory activity against carrageenan-induced paw edema in Swiss albino mouse assessed as swelling thickness at 50 mg/kg, po after 270 mins; format: functional; method in brief: as §3
Mus musculus [21] = test: Antiinflammatory activity against carrageenan-induced paw edema in Swiss albino mouse assessed as swelling thickness at 25 mg/kg, po after 360 mins; format: functional; method in brief: as §3
Mus musculus [22] = test: Inhibition of carrageenan-induced paw edema in Swiss albino mouse at 25 mg/kg, po after 180 mins relative to control; format: functional; details: 3 h; method in brief: as §3
Mus musculus [23] = test: Inhibition of carrageenan-induced paw edema in Swiss albino mouse at 25 mg/kg, po after 90 mins relative to control; format: functional; details: 1.5 h; method in brief: as §3
Mus musculus [24] = test: Inhibition of carrageenan-induced paw edema in Swiss albino mouse at 100 mg/kg, po after 90 mins relative to control; format: functional; details: 1.5 h; method in brief: as §3
Mus musculus [25] = test: Inhibition of carrageenan-induced paw edema in Swiss albino mouse at 200 mg/kg, po after 270 mins relative to control; format: functional; details: 4.5 h; method in brief: as §3
Mus musculus [26] = test: Antiinflammatory activity against carrageenan-induced paw edema in Swiss albino mouse assessed as swelling thickness at 100 mg/kg, po after 360 mins; format: functional; method in brief: as §3
Mus musculus [27] = test: Antiinflammatory activity against carrageenan-induced paw edema in Swiss albino mouse assessed as swelling thickness at 50 mg/kg, po after 360 mins; format: functional; method in brief: as §3
Mus musculus [28] = test: Antiinflammatory activity against carrageenan-induced paw edema in Swiss albino mouse assessed as swelling thickness at 100 mg/kg, po after 180 mins; format: functional; method in brief: as §3
Mus musculus [29] = test: Inhibition of carrageenan-induced paw edema in Swiss albino mouse at 200 mg/kg, po after 180 mins relative to control; format: functional; details: 3 h; method in brief: as §3
Mus musculus [30] = test: Antiinflammatory activity against carrageenan-induced paw edema in Swiss albino mouse assessed as swelling thickness at 25 mg/kg, po after 270 mins; format: functional; method in brief: as §3
Mus musculus [31] = test: Inhibition of p-benzoquinone-induced writhing in Swiss albino mouse at 100 mg/kg, po relative to control; format: functional; method in brief: as §6
Mus musculus [32] = test: Analgesic activity against p-benzoquinone-induced abdominal constriction in Swiss albino mouse assessed as number of writhings at 50 mg/kg, po; format: functional, Abdomen; method in brief: as §1
Mus musculus [33] = test: Antiinflammatory activity against carrageenan-induced paw edema in Swiss albino mouse assessed as swelling thickness at 200 mg/kg, po after 180 mins; format: functional; method in brief: as §3
Mus musculus [34] = test: Antiinflammatory activity against carrageenan-induced paw edema in Swiss albino mouse assessed as swelling thickness at 200 mg/kg, po after 90 mins; format: functional; method in brief: as §3
Mus musculus [35] = test: Acute toxicity in Swiss albino mouse assessed as lethal effect at 50 mg/kg/day, po after 72 hrs; format: organism-based; set-up: route oral; details: in vivo; method in brief: as §5
Mus musculus [36] = test: Antiinflammatory activity against carrageenan-induced paw edema in Swiss albino mouse assessed as swelling thickness at 50 mg/kg, po after 180 mins; format: functional; method in brief: as §3
Mus musculus [37] = test: Gastric-ulcerogenic effect in Swiss albino mouse assessed as lesions at 50 mg/kg, po; format: functional, organism-based; set-up: dose 50 mg/kg; method in brief: as §4
Mus musculus [38] = test: Inhibition of carrageenan-induced paw edema in Swiss albino mouse at 50 mg/kg, po after 270 mins relative to control; format: functional; details: 4.5 h; method in brief: as §2
Mus musculus [39] = test: Inhibition of p-benzoquinone-induced writhing in Swiss albino mouse at 50 mg/kg, po relative to control; format: functional; method in brief: as §6
Mus musculus [40] = test: Antiinflammatory activity against carrageenan-induced paw edema in Swiss albino mouse assessed as swelling thickness at 100 mg/kg, po after 90 mins; format: functional; method in brief: as §3
Mus musculus [41] = test: Inhibition of carrageenan-induced paw edema in Swiss albino mouse at 50 mg/kg, po after 360 mins relative to control; format: functional; details: 6 h; method in brief: as §2
Mus musculus [42] = test: Acute toxicity in Swiss albino mouse assessed as lethal effect at 25 mg/kg/day, po after 72 hrs; format: organism-based; set-up: route oral; details: in vivo; method in brief: as §5
Mus musculus [43] = test: Analgesic activity against p-benzoquinone-induced abdominal constriction in Swiss albino mouse assessed as number of writhings at 100 mg/kg, po; format: functional, Abdomen; method in brief: as §1
Mus musculus [44] = test: Antiinflammatory activity against carrageenan-induced paw edema in Swiss albino mouse assessed as swelling thickness at 25 mg/kg, po after 180 mins; format: functional; method in brief: as §3
Mus musculus [45] = test: Inhibition of p-benzoquinone-induced writhing in Swiss albino mouse at 25 mg/kg, po relative to control; format: functional; method in brief: as §6
Mus musculus [46] = test: Inhibition of carrageenan-induced paw edema in Swiss albino mouse at 100 mg/kg, po after 270 mins relative to control; format: functional; details: 4.5 h; method in brief: as §3

CS(=O)(=O)c1nc(-c2ccccc2Cl)n[nH]1
Activity (Mus musculus [1]): 45.3 | inhibition in vivo at 50 mg/kg (Mus musculus [2]): 26.5% | Activity (Mus musculus [3]): 40.1 | inhibition in vivo at 200 mg/kg (Mus musculus [4]): 6.4% | Activity (Mus musculus [5]): 65.1 10^-2mm | inhibition in vivo at 25 mg/kg (Mus musculus [6]): 7.1% | Activity (Mus musculus [7]): Active | inhibition in vivo at 100 mg/kg (Mus musculus [8]): 35.3% | Activity (Mus musculus [9]): Non-toxic | Activity (Mus musculus [10]): 39.1 10^-2mm | inhibition in vivo at 200 mg/kg (Mus musculus [11]): 11.9% | inhibition in vivo at 200 mg/kg (Mus musculus [12]): 9.6% | inhibition in vivo at 50 mg/kg (Mus musculus [13]): 30.6% | Activity (Mus musculus [14]): 49.1 10^-2mm | Activity (Mus musculus [15]): Non-toxic | inhibition in vivo at 25 mg/kg (Mus musculus [16]): 6.8% | Activity (Mus musculus [17]): 59.8 10^-2mm | Activity (Mus musculus [18]): 41.3 10^-2mm | inhibition in vivo at 100 mg/kg (Mus musculus [19]): 24.3% | Activity (Mus musculus [20]): 43.1 10^-2mm | Activity (Mus musculus [21]): 67.1 10^-2mm | inhibition in vivo at 25 mg/kg (Mus musculus [22]): 4.2% | inhibition in vivo at 25 mg/kg (Mus musculus [23]): 7.7% | inhibition in vivo at 100 mg/kg (Mus musculus [24]): 21.9% | inhibition in vivo at 200 mg/kg (Mus musculus [25]): 7.7% | Activity (Mus musculus [26]): 44.5 10^-2mm | Activity (Mus musculus [27]): 45.5 10^-2mm | Activity (Mus musculus [28]): 39 10^-2mm | inhibition in vivo at 200 mg/kg (Mus musculus [29]): 8.1% | Activity (Mus musculus [30]): 60.2 10^-2mm | inhibition in vivo at 100 mg/kg (Mus musculus [31]): 31.9% | Activity (Mus musculus [32]): 30.4 | Activity (Mus musculus [33]): 54.6 10^-2mm | Activity (Mus musculus [34]): 49.8 10^-2mm | Activity (Mus musculus [35]): Non-toxic | Activity (Mus musculus [36]): 41.2 10^-2mm | Activity (Mus musculus [37]): Active | inhibition in vivo at 50 mg/kg (Mus musculus [38]): 33.5% | inhibition in vivo at 50 mg/kg (Mus musculus [39]): 40.9% | Activity (Mus musculus [40]): 35 10^-2mm | inhibition in vivo at 50 mg/kg (Mus musculus [41]): 36.8% | Activity (Mus musculus [42]): Non-toxic | Activity (Mus musculus [43]): 32.2 | Activity (Mus musculus [44]): 56.9 10^-2mm | inhibition in vivo at 25 mg/kg (Mus musculus [45]): 21.9% | inhibition in vivo at 100 mg/kg (Mus musculus [46]): 29.8%
